# Measurements: ChEMBL document CHEMBL4373721, “Computer-Aided Design of Mastoparan-like Peptides Enables the Generation of Nontoxic Variants with Extended Antibacterial Properties” (J Med Chem, 2019)
# Activity calls are given as the source filed them. The calls are words filed in the database; no cut-off is given here. Residues, ends and D or L forms follow the SMILES beside them.
# What was measured:
# MCF7 = experiment: Cytotoxicity in human MCF7 cells assessed as reduction in cell viability incubated for 2 hrs by MTT assay; type: functional, cell-based; conditions: MCF7, 2 h
# PC-3 = experiment: Cytotoxicity in human PC3 cells assessed as reduction in cell viability incubated for 2 hrs by MTT assay; type: functional, cell-based; conditions: PC-3, 2 h
# HT-29 = experiment: Cytotoxicity in human HT-29 cells assessed as reduction in cell viability incubated for 2 hrs by MTT assay; type: functional, cell-based; conditions: HT-29, 2 h
# Klebsiella pneumoniae [1] = experiment: Antibacterial activity against Klebsiella pneumoniae ATCC 13883 incubated for 18 hrs by spectrophotometry; type: functional; conditions: ATCC 13883, 18 h
# Procedure, shortened: (§1)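 Broth microdilution per CLSI in Mueller-Hinton broth. Three colonies grown overnight in MHB at 37 °C, 200 rpm; final inoculum 2-5 x 10^5 CFU/mL. Peptides tested at 2 to 32 μM, chloramphenicol as positive control at the same concentrations. Incubated 18 h at 37 °C, OD600 read. MIC taken as lowest inhibiting concentration; three independent experiments.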
# Enterobacter cloacae = experiment: Antibacterial activity against Enterobacter cloacae isolate 1383251 incubated for 18 hrs by spectrophotometry; type: functional; conditions: isolate 1383251, 18 h; procedure, shortened: as §1
# Staphylococcus aureus [2] = experiment: Antibacterial activity against methicillin-resistant Staphylococcus aureus isolate 713623 incubated for 18 hrs by spectrophotometry; type: functional; conditions: isolate 713623, 18 h
# Procedure, shortened: (§2)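 Broth microdilution per CLSI in Mueller-Hinton broth; inocula from three colonies grown overnight at 37 °C, 200 rpm; final 2-5 x 10^5 CFU/mL. Peptides tested at 2 to 32 μM; chloramphenicol at same concentrations as positive control. Plates incubated 37 °C, 18 h; growth read at 600 nm. Three independent experiments.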
# Escherichia coli [3] = experiment: Antibacterial activity against Escherichia coli BL21 incubated for 18 hrs by spectrophotometry; type: functional; conditions: BL21, 18 h; procedure, shortened: as §1
# Pseudomonas aeruginosa [4] = experiment: Antibacterial activity against Pseudomonas aeruginosa PA14 infected in CD-1 IGS mouse model of scarification skin infection assessed as reduction in bacterial counts at 64 uM measured on day 2 post-infection relative to control; type: functional
# Procedure, shortened: (§3)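 Six-week-old female CD-1 IGS mice under isoflurane, back shaved, superficial skin abrasions sparing the dermis. Five minutes later, 5 x 10^7 CFU in 50 μL PBS applied to the wound. Two days later, peptide applied to the same area at 64 µM in 20 µL. Infected skin excised and homogenized for CFU counts two and four days post-infection. Four mice per group, two independent experiments; one-way ANOVA with Dunnett's test.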
# Staphylococcus aureus [5] = experiment: Antibacterial activity against Staphylococcus aureus ATCC 25923 incubated for 18 hrs by spectrophotometry; type: functional; conditions: ATCC 25923, 18 h; procedure, shortened: as §2
# Klebsiella pneumoniae [6] = experiment: Antibacterial activity against KPC+ Klebsiella pneumoniae isolate 001825971 incubated for 18 hrs by spectrophotometry; type: functional; conditions: isolate 001825971, 18 h; procedure, shortened: as §1
# Staphylococcus aureus [7] = experiment: Antibacterial activity against Staphylococcus aureus ATCC 12600 incubated for 18 hrs by spectrophotometry; type: functional; conditions: ATCC 12600, 18 h; procedure, shortened: as §1
# 3T3-L1 = experiment: Cytotoxicity in mouse 3T3L1 cells assessed as reduction in cell viability incubated for 2 hrs by MTT assay; type: cell-based; conditions: 3T3-L1, 2 h
# Procedure, shortened: (§4)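 Cells grown at 37 °C, 5% CO2, passages 2–10, seeded 5 x 10^3 cells/well, attached 24 h. Media refreshed, then peptides added at final 0.781 to 100 μM. Viability reagent added after 2 h, followed by 4 h further incubation. Supernatant replaced by DMSO, absorbance read at 600 nm. Three independent experiments.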
# Pseudomonas aeruginosa [8] = experiment: Antibacterial activity against Pseudomonas aeruginosa PA14 infected in CD-1 IGS mouse model of scarification skin infection assessed as reduction in bacterial counts at 64 uM measured on day 4 post-infection relative to control; type: functional; procedure, shortened: as §3
# HUVEC = experiment: Cytotoxicity in HUVEC assessed as reduction in cell viability incubated for 2 hrs by MTT assay; type: cell-based; conditions: Homo sapiens; procedure, shortened: as §4
# Escherichia coli [9] = experiment: Antibacterial activity against KPC+ Escherichia coli isolate 001812446 incubated for 18 hrs by spectrophotometry; type: functional; conditions: isolate 001812446, 18 h; procedure, shortened: as §1
# Acinetobacter baumannii = experiment: Antibacterial activity against Acinetobacter baumannii isolate 003326263 incubated for 18 hrs by spectrophotometry; type: functional; conditions: isolate 003326263, 18 h; procedure, shortened: as §1
# [10] = Induction of hemolysis in human RBC at 100 uM incubated for 1 hr relative to control; type: cell-based, Erythrocyte; conditions: red blood cells (RBC), read-out: Activity
# Procedure, shortened: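 Human erythrocytes from healthy volunteers, washed three times in PBS, used as a 0.25% suspension in PBS. Peptides serially diluted, top concentration 100 μM per well. Incubated 1 h at 37 °C, then centrifuged, and supernatant absorbance read at 415 nm. PBS was the negative control and 1% Triton X-100 the 100% lysis control. Three replicates.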
# Escherichia coli [11] = experiment: Antibacterial activity against Escherichia coli ATCC 25922 incubated for 18 hrs by spectrophotometry; type: functional; conditions: ATCC 25922, 18 h; procedure, shortened: as §1
# Pseudomonas aeruginosa [12] = experiment: Antibacterial activity against Pseudomonas aeruginosa PA14 infected in CD-1 IGS mouse model of scarification skin infection assessed as reduction in bacterial counts at 64 uM measured on day 2 to 4 post-infection relative to control; type: functional, organism-based; conditions: TDE = time-dependent effect; procedure, shortened: as §3
# Pseudomonas aeruginosa [13] = experiment: Antibacterial activity against Pseudomonas aeruginosa PAO1 incubated for 18 hrs by spectrophotometry; type: functional; conditions: PAO1, 18 h; procedure, shortened: as §1
# Pseudomonas aeruginosa [14] = experiment: Antibiofilm activity against 2 day-old preformed Pseudomonas aeruginosa PAO1 assessed as induction of biofilm eradication at 16 uM incubated for 24 hrs by SYTO-9 dye based by confocal microscopy; type: functional, organism-based
# Procedure, shortened: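 Flow-cell biofilms: chambers inoculated with overnight culture diluted to OD600 ~0.5, grown in BM2 with 0.4% glucose. Established biofilms then given continuous flow of peptide at 16 µM in BM2 for 24 h. Stained with SYTO-9 (live) and propidium iodide (dead), imaged by confocal microscopy with 3D reconstruction. Two independent experiments.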
# Pseudomonas aeruginosa [15] = experiment: Antibacterial activity against Pseudomonas aeruginosa PA14 incubated for 18 hrs by spectrophotometry; type: functional; conditions: PA14, 18 h; procedure, shortened: as §1
# Pseudomonas aeruginosa [16] = experiment: Antibacterial activity against bioluminescent Pseudomonas aeruginosa H1001 incubated for 4 hrs by luminescence based assay; type: functional; conditions: H1001, 4 h
# Procedure, shortened: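 Crude peptides released from cellulose spots, two-fold diluted in BM2 (62 mM potassium phosphate pH 7, 2 mM MgSO4, 10 μM FeSO4, 0.4% glucose). Strain fliC::luxCDABE grown in LB to OD600 0.4, diluted 4:100 into BM2, mixed 1:1 with peptide (128 to 2 μM). Shaken 50 rpm, 4 h, 37 °C. Activity scored as luminescence reduction versus untreated cells.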
SMILES,IC50 (MCF7) [µM],IC50 (PC-3) [µM],IC50 (HT-29) [µM],MIC (Klebsiella pneumoniae [1]) [µM],MIC (Enterobacter cloacae) [µM],MIC (Staphylococcus aureus [2]) [µM],MIC (Escherichia coli [3]) [µM],fold change (FC) (Pseudomonas aeruginosa [4]),MIC (Staphylococcus aureus [5]) [µM],MIC (Klebsiella pneumoniae [6]) [µM],MIC (Staphylococcus aureus [7]) [µM],IC50 (3T3-L1) [µM],IC50 (HUVEC) [µM],MIC (Escherichia coli [9]) [µM],MIC (Acinetobacter baumannii) [µM],"hemolysis at 1 h, 100 µM [10] [%]",MIC (Escherichia coli [11]) [µM],Activity (Pseudomonas aeruginosa [12]),MIC (Pseudomonas aeruginosa [13]) [µM],MIC (Pseudomonas aeruginosa [16]) [µM],further results
CC[C@H](C)[C@H](N)C(=O)N[C@@H](CC(N)=O)C(=O)N[C@@H](CC(C)C)C(=O)N[C@@H](CCCCN)C(=O)N[C@@H](C)C(=O)N[C@@H](CC(C)C)C(=O)N[C@@H](C)C(=O)N[C@@H](C)C(=O)N[C@@H](CC(C)C)C(=O)N[C@@H](C)C(=O)N[C@@H](CCCCN)C(=O)N[C@@H](CCCCN)C(=O)N[C@H](C(=O)N[C@@H](CC(C)C)C(=O)O)[C@@H](C)CC,25,12.5,25,> 32,> 32,> 32,2,100,> 32,> 32,8,12.5,50,> 32,> 32,45,32,Tde,8,–,Activity (Pseudomonas aeruginosa [8]): Active; Activity (Pseudomonas aeruginosa [14]): inactive; MIC (Pseudomonas aeruginosa [15]): 8 µM
CC[C@H](C)[C@H](N)C(=O)N[C@@H](CCCCN)C(=O)N[C@@H](CC(C)C)C(=O)N[C@@H](CC(C)C)C(=O)N[C@@H](C)C(=O)N[C@@H](CCCNC(=N)N)C(=O)N[C@H](C(=O)N[C@@H](C)C(=O)N[C@@H](CC(C)C)C(=O)N[C@@H](CCCCN)C(=O)N[C@H](C(=O)N[C@@H](CCCCN)C(=O)N[C@H](C(=O)N[C@@H](CC(C)C)C(=O)O)[C@@H](C)CC)[C@@H](C)CC)[C@@H](C)CC (H-IKLLARIALKIKIL-OH),–,–,–,–,–,–,–,–,–,–,–,–,–,–,–,–,–,–,–,30,–
CC[C@H](C)[C@H](N)C(=O)N[C@@H](CC(N)=O)C(=O)N[C@@H](CCCCN)C(=O)N[C@H](C(=O)N[C@@H](C)C(=O)N[C@@H](CC(C)C)C(=O)N[C@@H](CCCNC(=N)N)C(=O)N[C@H](C(=O)N[C@@H](CC(C)C)C(=O)N[C@@H](C)C(=O)N[C@@H](CCCCN)C(=O)N[C@H](C(=O)N[C@H](C(=O)N[C@@H](CC(C)C)C(=O)O)[C@@H](C)CC)[C@@H](C)CC)[C@@H](C)CC)[C@@H](C)CC (H-INKIALRILAKIIL-OH),–,–,–,–,–,–,–,–,–,–,–,–,–,–,–,–,–,–,–,30,–
CC[C@H](C)[C@H](N)C(=O)N[C@@H](CC(N)=O)C(=O)N[C@@H](CC(C)C)C(=O)N[C@@H](CCCCN)C(=O)N[C@@H](CCCCN)C(=O)N[C@@H](CC(C)C)C(=O)N[C@@H](C)C(=O)N[C@@H](C)C(=O)N[C@@H](CCCNC(=N)N)C(=O)N[C@H](C(=O)N[C@@H](CCCCN)C(=O)N[C@@H](CCCCN)C(=O)N[C@@H](CCCCN)C(=O)N[C@H](C(=O)O)[C@@H](C)CC)[C@@H](C)CC (H-INLKKLAARIKKKI-OH),> 100,> 100,> 100,> 32,> 32,8,2,100,8,> 32,4,> 100,> 100,8,> 32,8,4,Tde,4,4,Activity (Pseudomonas aeruginosa [8]): Active; Activity (Pseudomonas aeruginosa [14]): Active; MIC (Pseudomonas aeruginosa [15]): 4 µM
CC[C@H](C)[C@H](NC(=O)[C@H](CCCCN)NC(=O)[C@H](CCCCN)NC(=O)[C@@H](NC(=O)[C@H](CCCCN)NC(=O)[C@H](C)NC(=O)[C@H](C)NC(=O)[C@H](CC(C)C)NC(=O)[C@H](CCCNC(=N)N)NC(=O)[C@H](CCCCN)NC(=O)[C@H](CC(C)C)NC(=O)[C@@H](NC(=O)[C@@H](N)CCCCN)[C@@H](C)CC)[C@@H](C)CC)C(=O)N[C@@H](CC(C)C)C(=O)O (H-KILKRLAAKIKKIL-OH),> 100,> 100,> 100,8,> 32,> 32,2,100,> 32,> 32,4,> 100,> 100,8,> 32,3,4,Tde,4,4,fold change (FC) (Pseudomonas aeruginosa [8]): 1000; Activity (Pseudomonas aeruginosa [14]): Active; MIC (Pseudomonas aeruginosa [15]): 4 µM
CC[C@H](C)[C@H](NC(=O)[C@H](CCCCN)NC(=O)[C@H](C)NC(=O)[C@H](C)NC(=O)[C@H](CC(C)C)NC(=O)[C@H](CCCNC(=N)N)NC(=O)[C@H](CC(C)C)NC(=O)[C@H](C)NC(=O)[C@H](CC(C)C)NC(=O)[C@H](CCCCN)NC(=O)[C@H](CC(C)C)NC(=O)[C@H](CCCCN)NC(=O)[C@H](CCCCN)NC(=O)[C@H](CCSC)NC(=O)[C@@H]1CCCN1)C(=O)N[C@@H](C)C(=O)N1CCC[C@H]1C(=O)N[C@H](C(=O)N[C@@H](Cc1c[nH]c2ccccc12)C(=O)O)C(C)C (H-PMKKLKLALRLAAKIAPVW-OH),–,–,–,–,–,–,–,100,–,–,–,–,–,–,–,–,–,–,–,–,–
